Laboratory results from ChEMBL document CHEMBL2029228, “Antimalarial activity of 9a-N substituted 15-membered azalides with improved in vitro and in vivo activity over azithromycin” (J Med Chem, 2012).

Key:
[1] = system: HepG2; experiment: Cytotoxicity against human HepG2 cells after 24 hrs by MTS assay; type: cell-based; conditions: HepG2, 24 h
Procedure, shortened: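 HepG2 cells kept in RPMI 1640 with 10% FBS plus antibiotics at 37 °C, 5% CO₂. 50 000 cells per well exposed to 10 two-fold serial dilutions for 24 h. MTS reagent then added for 2 h more, absorbance read at 490 nm, IC50 derived.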

[2] = system: Plasmodium falciparum; experiment: Antimalarial activity against mefloquine-resistant Plasmodium falciparum TM91C235 assessed as [3H]hypoxanthine incorporation after 48 hrs; type: functional, organism-based
Procedure, shortened: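 Tritiated hypoxanthine incorporation assay (Desjardins method, Milhous modification) with 48 h drug exposure. Uses P. falciparum clone TM91C235 (Southeast Asian, mefloquine-resistant). Compounds 2-fold diluted over 11 concentrations. IC50 derived by nonlinear logistic dose-response fitting, averaged where multiple runs were done.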

SMILES | IC50 [1] [nM] | IC50 [2] [nM]
CC[C@H]1OC(=O)[C@H](C)[C@@H](O)[C@H](C)[C@@H](O[C@@H]2O[C@H](C)C[C@H](N(C)C)[C@H]2O)[C@](C)(O)C[C@@H](C)CN(CCCNCc2ccncc2)[C@H](C)[C@@H](O)[C@]1(C)O | > 50000 | 3890
CC[C@H]1OC(=O)[C@H](C)[C@@H](O)[C@H](C)[C@@H](O[C@@H]2O[C@H](C)C[C@H](N(C)C)[C@H]2O)[C@](C)(O)C[C@@H](C)CN(CCCNc2ccnc3ccccc23)[C@H](C)[C@@H](O)[C@]1(C)O | > 50000 | 437
CC[C@H]1OC(=O)[C@H](C)[C@@H](O)[C@H](C)[C@@H](O[C@@H]2O[C@H](C)C[C@H](N(C)C)[C@H]2O)[C@](C)(O)C[C@@H](C)CN(CCCNCc2ccc3ccccc3n2)[C@H](C)[C@@H](O)[C@]1(C)O | – | 164
CC[C@H]1OC(=O)[C@H](C)[C@@H](O[C@H]2C[C@@](C)(OC)[C@@H](O)[C@H](C)O2)[C@H](C)[C@@H](O[C@@H]2O[C@H](C)C[C@H](N(C)C)[C@H]2O)[C@](C)(O)C[C@@H](C)CN(CCC(=O)NCCCCc2ccccc2)[C@H](C)[C@@H](O)[C@]1(C)O | 40000 | 162
CC[C@H]1OC(=O)[C@H](C)[C@@H](O[C@H]2C[C@@](C)(OC)[C@@H](O)[C@H](C)O2)[C@H](C)[C@@H](O[C@@H]2O[C@H](C)C[C@H](N(C)C)[C@H]2O)[C@](C)(O)C[C@@H](C)CN(CCC(=O)NCCCc2ccccc2)[C@H](C)[C@@H](O)[C@]1(C)O | 40000 | 89
CC[C@H]1OC(=O)[C@H](C)[C@@H](O[C@H]2C[C@@](C)(OC)[C@@H](O)[C@H](C)O2)[C@H](C)[C@@H](O[C@@H]2O[C@H](C)C[C@H](N(C)C)[C@H]2O)[C@](C)(O)C[C@@H](C)CN(CCCNCc2ccncc2)[C@H](C)[C@@H](O)[C@]1(C)O | > 50000 | 568
CC[C@H]1OC(=O)[C@H](C)[C@@H](O)[C@H](C)[C@@H](O)[C@](C)(O)C[C@@H](C)CN(CCCNCc2ccc3ccccc3n2)[C@H](C)[C@@H](O)[C@]1(C)O | > 50000 | 1970
CC[C@H]1OC(=O)[C@H](C)[C@@H](O[C@H]2C[C@@](C)(OC)[C@@H](O)[C@H](C)O2)[C@H](C)[C@@H](O[C@@H]2O[C@H](C)C[C@H](N(C)C)[C@H]2O)[C@](C)(O)C[C@@H](C)CN(CCCNCCCCc2ccccc2)[C@H](C)[C@@H](O)[C@]1(C)O | 16000 | 51
CC[C@H]1OC(=O)[C@H](C)[C@@H](O[C@H]2C[C@@](C)(OC)[C@@H](O)[C@H](C)O2)[C@H](C)[C@@H](O[C@@H]2O[C@H](C)C[C@H](N(C)C)[C@H]2O)[C@](C)(O)C[C@@H](C)CN(CCCNCCCc2ccccc2)[C@H](C)[C@@H](O)[C@]1(C)O | 40000 | 106
CC[C@H]1OC(=O)[C@H](C)[C@@H](O[C@H]2C[C@@](C)(OC)[C@@H](O)[C@H](C)O2)[C@H](C)[C@@H](O[C@@H]2O[C@H](C)C[C@H](N(C)C)[C@H]2O)[C@](C)(O)C[C@@H](C)CN(CCCNC(=O)Cc2ccccc2)[C@H](C)[C@@H](O)[C@]1(C)O | > 50000 | 233
CC[C@H]1OC(=O)[C@H](C)[C@@H](O[C@H]2C[C@@](C)(OC)[C@@H](O)[C@H](C)O2)[C@H](C)[C@@H](O[C@@H]2O[C@H](C)C[C@H](N(C)C)[C@H]2O)[C@](C)(O)C[C@@H](C)CN(CCC(=O)NCc2cccc3ccccc23)[C@H](C)[C@@H](O)[C@]1(C)O | 49000 | 79
CC[C@H]1OC(=O)[C@H](C)[C@@H](O[C@H]2C[C@@](C)(OC)[C@@H](O)[C@H](C)O2)[C@H](C)[C@@H](O[C@@H]2O[C@H](C)C[C@H](N(C)C)[C@H]2O)[C@](C)(O)C[C@@H](C)CN(CCCNCc2cnc3ccccc3c2)[C@H](C)[C@@H](O)[C@]1(C)O | 45000 | 50
CC[C@H]1OC(=O)[C@H](C)[C@@H](O)[C@H](C)[C@@H](O)[C@](C)(O)C[C@@H](C)CN(CCCNC(=O)c2ocnc2C)[C@H](C)[C@@H](O)[C@]1(C)O | – | > 21300
CC[C@H]1OC(=O)[C@H](C)[C@@H](O[C@H]2C[C@@](C)(OC)[C@@H](O)[C@H](C)O2)[C@H](C)[C@@H](O[C@@H]2O[C@H](C)C[C@H](N(C)C)[C@H]2O)[C@](C)(O)C[C@@H](C)CN(CCCNCc2ccccn2)[C@H](C)[C@@H](O)[C@]1(C)O | – | 1480
CCOc1ccc2ccccc2c1CNCCCN1C[C@H](C)C[C@@](C)(O)[C@H](O[C@@H]2O[C@H](C)C[C@H](N(C)C)[C@H]2O)[C@@H](C)[C@H](O[C@H]2C[C@@](C)(OC)[C@@H](O)[C@H](C)O2)[C@@H](C)C(=O)O[C@H](CC)[C@@](C)(O)[C@H](O)[C@H]1C | 7000 | 26
CC[C@H]1OC(=O)[C@H](C)[C@@H](O[C@H]2C[C@@](C)(OC)[C@@H](O)[C@H](C)O2)[C@H](C)[C@@H](O[C@@H]2O[C@H](C)C[C@H](N(C)C)[C@H]2O)[C@](C)(O)C[C@@H](C)CN(CCC(=O)NCc2ccccc2)[C@H](C)[C@@H](O)[C@]1(C)O | > 50000 | 261

SMILES | IC50 [1] [nM] | IC50 [2] [nM]
CC[C@H]1OC(=O)[C@H](C)[C@@H](O[C@H]2C[C@@](C)(OC)[C@@H](O)[C@H](C)O2)[C@H](C)[C@@H](O[C@@H]2O[C@H](C)C[C@H](N(C)C)[C@H]2O)[C@](C)(O)C[C@@H](C)CN(CCCNCc2ccccc2)[C@H](C)[C@@H](O)[C@]1(C)O | > 50000 | 104
CC[C@H]1OC(=O)[C@H](C)[C@@H](O)[C@H](C)[C@@H](O[C@@H]2O[C@H](C)C[C@H](N(C)C)[C@H]2O)[C@](C)(O)C[C@@H](C)CN(CCCNCc2cccnc2)[C@H](C)[C@@H](O)[C@]1(C)O | > 50000 | 2510
CC[C@H]1OC(=O)[C@H](C)[C@@H](O[C@H]2C[C@@](C)(OC)[C@@H](O)[C@H](C)O2)[C@H](C)[C@@H](O[C@@H]2O[C@H](C)C[C@H](N(C)C)[C@H]2O)[C@](C)(O)C[C@@H](C)CN(CCCNC(=O)c2ocnc2C)[C@H](C)[C@@H](O)[C@]1(C)O | – | 878
CC[C@H]1OC(=O)[C@H](C)[C@@H](O[C@H]2C[C@@](C)(OC)[C@@H](O)[C@H](C)O2)[C@H](C)[C@@H](O[C@@H]2O[C@H](C)C[C@H](N(C)C)[C@H]2O)[C@](C)(O)C[C@@H](C)CN(CCCNc2cc(C)nc3ccc(OC)cc23)[C@H](C)[C@@H](O)[C@]1(C)O | > 50000 | 854
CC[C@H]1OC(=O)[C@H](C)[C@@H](O)[C@H](C)[C@@H](O[C@@H]2O[C@H](C)C[C@H](N(C)C)[C@H]2O)[C@](C)(O)C[C@@H](C)CN(CCCNCc2ccnc3ccccc23)[C@H](C)[C@@H](O)[C@]1(C)O | > 50000 | 264
CC[C@H]1OC(=O)[C@H](C)[C@@H](O[C@H]2C[C@@](C)(OC)[C@@H](O)[C@H](C)O2)[C@H](C)[C@@H](O[C@@H]2O[C@H](C)C[C@H](N(C)C)[C@H]2O)[C@](C)(O)C[C@@H](C)CN(CCCNCc2cccc3ccccc23)[C@H](C)[C@@H](O)[C@]1(C)O | 10000 | 25
CC[C@H]1OC(=O)[C@H](C)[C@@H](O[C@H]2C[C@@](C)(OC)[C@@H](O)[C@H](C)O2)[C@H](C)[C@@H](O[C@@H]2O[C@H](C)C[C@H](N(C)C)[C@H]2O)[C@](C)(O)C[C@@H](C)CN(CCCNC(=O)CCCCc2ccccc2)[C@H](C)[C@@H](O)[C@]1(C)O | 49000 | 92
CC[C@H]1OC(=O)[C@H](C)[C@@H](O[C@H]2C[C@@](C)(OC)[C@@H](O)[C@H](C)O2)[C@H](C)[C@@H](O[C@@H]2O[C@H](C)C[C@H](N(C)C)[C@H]2O)[C@](C)(O)C[C@@H](C)CN(CCCNCc2cccnc2)[C@H](C)[C@@H](O)[C@]1(C)O | > 50000 | 391
CC[C@H]1OC(=O)[C@H](C)[C@@H](O)[C@H](C)[C@@H](O[C@@H]2O[C@H](C)C[C@H](N(C)C)[C@H]2O)[C@](C)(O)C[C@@H](C)CN(CCCNC(=O)Cc2cccc3ccccc23)[C@H](C)[C@@H](O)[C@]1(C)O | – | 1370
CC[C@H]1OC(=O)[C@H](C)[C@@H](O)[C@H](C)[C@@H](O[C@@H]2O[C@H](C)C[C@H](N(C)C)[C@H]2O)[C@](C)(O)C[C@@H](C)CN(CCCNc2ccnc3cc(Cl)ccc23)[C@H](C)[C@@H](O)[C@]1(C)O | 35000 | 13
CC[C@H]1OC(=O)[C@H](C)[C@@H](O)[C@H](C)[C@@H](O[C@@H]2O[C@H](C)C[C@H](N(C)C)[C@H]2O)[C@](C)(O)C[C@@H](C)CN(CCCNCc2cccc3ccccc23)[C@H](C)[C@@H](O)[C@]1(C)O | 38000 | 55
CC[C@H]1OC(=O)[C@H](C)[C@@H](O[C@H]2C[C@@](C)(OC)[C@@H](O)[C@H](C)O2)[C@H](C)[C@@H](O[C@@H]2O[C@H](C)C[C@H](N(C)C)[C@H]2O)[C@](C)(O)C[C@@H](C)CN(CCCNCc2ccc3ccccc3n2)[C@H](C)[C@@H](O)[C@]1(C)O | 28000 | 62
CC[C@H]1OC(=O)[C@H](C)[C@@H](O)[C@H](C)[C@@H](O[C@@H]2O[C@H](C)C[C@H](N(C)C)[C@H]2O)[C@](C)(O)C[C@@H](C)CN(CCCNCc2cnc3ccccc3c2)[C@H](C)[C@@H](O)[C@]1(C)O | – | 201
CC[C@H]1OC(=O)[C@H](C)[C@@H](O)[C@H](C)[C@@H](O[C@@H]2O[C@H](C)C[C@H](N(C)C)[C@H]2O)[C@](C)(O)C[C@@H](C)CN(CCCNC(=O)[C@H](C)c2ccc3cc(OC)ccc3c2)[C@H](C)[C@@H](O)[C@]1(C)O | – | 520
CC[C@H]1OC(=O)[C@H](C)[C@@H](O[C@H]2C[C@@](C)(OC)[C@@H](O)[C@H](C)O2)[C@H](C)[C@@H](O[C@@H]2O[C@H](C)C[C@H](N(C)C)[C@H]2O)[C@](C)(O)C[C@@H](C)CN(CCCNC(=O)Cc2cccc3ccccc23)[C@H](C)[C@@H](O)[C@]1(C)O | – | 62
